# Assay results of several laboratories.
# Each line is one published result; the experiments were not run side by side.
# Mode: inhibitor
# CDK2: Cyclin-dependent kinase 2 (CDK2, Homo sapiens, UniProt P24941)
# PARP2: Poly [ADP-ribose] polymerase 2 (PARP2, Homo sapiens, UniProt Q9UGN5)
SMILES,target,read-out,technique,pH,IC50 [nM]
Cc1n[nH]c2ccc3nc(-c4ccc(C(=O)NCCN5CCCC5)cc4)c4c(c3c12)CCCC4,CDK2,enzyme activity,,,310
CCNc1ccc(C(N)=O)cn1,"Nicotinamide N-methyltransferase (NNMT, Homo sapiens, UniProt P40261)",enzyme activity in cells,,,> 31600
CC(=O)N1C(=O)NC(C)=C(C(=O)OCC(C)C)C1c1cccc([N+](=O)[O-])c1 (racemic),"Voltage-dependent L-type calcium channel subunit alpha-1C (Cacna1c, Rattus norvegicus, UniProt P22002)",ion current,patch clamp,,1300
Cc1cccc(Cn2nnc3c4ccc(F)cc4c(=O)[nH]c32)c1,PARP2,enzyme activity,,,> 10000
CN(C)CCNC(=O)c1ccc(-c2nc3ccc4[nH]ncc4c3c3c2CCCCC3)cn1,CDK2,enzyme activity,,,210
Cn1cc(C2=C(c3cn(CCCSC(=N)N)c4ccccc34)C(=O)NC2=O)c2ccccc21,"Mitogen-activated protein kinase kinase kinase kinase 1 (MAP4K1, Homo sapiens, UniProt Q92918)",enzyme activity,,,54.4
CN(C)CCNC(=O)c1ccc(-c2nc3ccc4[nH]ncc4c3c3c2CC(F)(F)CC3)cc1,CDK2,enzyme activity,,,109
CCCCCn1nnc2c3ccc(F)cc3c(=O)[nH]c21,PARP2,enzyme activity,,,> 10000
CC(=O)C(=O)N(CC(C)C)NC(=O)[C@H](Cc1ccccc1)NC(=O)[C@H](CC(C)C)NC(=O)[C@H](CCc1ccccc1)NC(=O)OCc1ccccc1,"Cathepsin B (CTSB, Homo sapiens, UniProt P07858)",enzyme activity,fluorescence,pH 6,31500
O=c1[nH]c2c(nnn2Cc2ccccc2)c2ccc(F)cc12,PARP2,enzyme activity,,,> 10000
Cc1n[nH]c2ccc3nc(-c4ccc(C(=O)NCCN(C)C)cc4F)c4c(c3c12)CCCC4,CDK2,enzyme activity,,,80
O=c1[nH]c(=O)c(Cc2cccc(C(F)(F)F)c2)c([C@H]2CC[C@H](c3ccccc3)CC2)[nH]1,"Multidrug and toxin extrusion protein 1 (SLC47A1, Homo sapiens, UniProt Q96FL8)",transporter uptake,,,> 8000
